Here are results for one protein from ChEMBL document CHEMBL1156122, “Protein tyrosine phosphatase 1B inhibitors isolated from Morus bombycis” (Bioorg Med Chem Lett, 2009).

Substrate in series [1]: CC(C)=CCc1c(O)cc(C(=O)[C@H]2[C@@H](c3c(O)ccc(C(=O)/C=C/c4ccc(O)cc4)c3O)C=C(C)C[C@@H]2c2ccc(O)cc2)cc1O
The experiment in a line: (§1) Activity at human recombinant PTP1B. A digest of the protocol: (§2)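 Recombinant human PTP1B (0.1 μg) incubated with 2 mM p-NPP in 50 mM citrate pH 6.0, 0.1 M NaCl, 1 mM EDTA, 1 mM DTT, with or without inhibitor. Incubation 37 °C for 30 min, stopped with 10 M NaOH. p-Nitrophenol read by absorbance at 405 nm, corrected for nonenzymatic p-NPP hydrolysis without enzyme. Values are mean ± SD of triplicates.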

Substrate in series [2]: CC(C)=CCC/C(C)=C/Cc1c(O)cc(O)cc1-c1cc2ccc(O)cc2o1
Described as §1. In short, it runs like this:
as §2

Substrate in series [3]: CC(C)=CCc1c(O)cc(C(=O)[C@H]2[C@@H](c3c(O)ccc(C(=O)/C=C/c4ccc(O)cc4O)c3O)C=C(C)C[C@@H]2c2ccc(O)cc2O)cc1O
The series is described as §1. A digest of the protocol:
as §2

Substrate in series [4]: CC(C)=CCc1c(O)cc(C(=O)[C@H]2[C@@H](c3c(O)ccc(C(=O)/C=C/c4ccc(O)cc4)c3O)C=C(C)C[C@@H]2c2ccc(O)cc2O)cc1O
The series is described as §1. In short, it runs like this:
as §2

Substrate in series [5]: CC(C)=CCC/C(C)=C\CC/C(C)=C\Cc1c(O)cc(O)cc1-c1cc2ccc(O)cc2o1
The series is described as §1. A digest of the protocol: as §2

Substrate in series [6]: CC(C)=CCC/C(C)=C/Cc1c(O)ccc2cc(-c3cc(O)cc(O)c3CC=C(C)C)oc12
Described as §1. In short, it runs like this: as §2

B1: Tyrosine-protein phosphatase non-receptor type 1 (Homo sapiens), P18031 (protein)
chain: MEMEKEFEQIDKSGSWAAIYQDIRHEASDFPCRVAKLPKNKNRNRYRDVSPFDHSRIKLHQEDNDYINASLIKMEEAQRSYILTQGPLPNTCGHFWEMVWEQKSRGVVMLNRVMEKGSLKCAQYWPQKEEKEMIFEDTNLKLTLISEDIKSYYTVRQLELENLTTQETREILHFHYTTWPDFGVPESPASFLNFLFKVRESGSLSPEHGPVVVHCSAGIGRSGTFCLADTCLLLMDKRKDPSSVDIKKVLLEMRKFRMGLIQTADQLRFSYLAVIEGAKFIMGDSSVQDQWKELSHEDLEPPPEHIPPPPRPPKRILEPHNGKCREFFPNHQWVKEETQEDKDCPIKEEKGSPLNAAPYGIESMSQDTEVRSRVVGGSLRGAQAASPAKGEPSLPEKDEDHALSYWKPFLVNMCVATVLTAGAYLCYRFLFNSNT
B1: the Michaelis constant (Km) was determined as 1190 µM in series [1]; 1250 µM in series [2]; 2810 µM in series [3]; 1640 µM in series [4]; 3170 µM in series [5]; 2080 µM in series [6]. The Vmax in series [1] worked out at 6.71 µM/min; in series [2], 6.58 µM/min; in series [3], 5.41 µM/min; in series [4], 5.95 µM/min; in series [5], 5.49 µM/min; in series [6], 5.78 µM/min.
